Measurements from ChEMBL document CHEMBL3414496, “Synthesis and biological evaluation of novel 2-heteroarylimino-1,3-thiazolidin-4-ones as potential anti-tumor agents” (Eur J Med Chem, 2015).
The source made the active and inactive calls. No cut-off for these calls is given here.

How the values were obtained:
[1] = system: HT-29; assay: Induction of ROS generation in human HT-29 cells at cytotoxic IC50 level after 1 hr by DCF-DA staining based fluorescence assay; format: functional, cell-based
Procedure, shortened: (§1)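 HT29 cells treated two days after seeding, then loaded with 50 µM DCF-DA for 15 min at 37°C. Cells trypsinized, washed and resuspended in PBS, and 30 000 cells/sample read by flow cytometry (FL-1). Expressed as % of DMSO-treated cells; […] for 1 h served as positive control. Triplicates from three independent experiments.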

[2] = system: HT-29; assay: Induction of ROS generation in human HT-29 cells at cytotoxic IC50 level after 6 hrs by DCF-DA staining based fluorescence assay; format: functional, cell-based; procedure, shortened: as §1
[3] = system: HT-29; assay: Induction of HO1 expression in human HT-29 cells at 3.8 uM after 24 hrs by Western blotting method; format: functional
Procedure, shortened: (§2)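 HT29 whole-cell lysates in Hepes/KOH pH 7.5 with EDTA, KCl, NP40, DTT, protease inhibitors; 50 µg protein on 10–15% SDS-PAGE, nitrocellulose, overnight 4°C primary antibody (GCL 1:500, HO-1 1:1000), HRP secondary, chemiluminescence. Bands normalized to GAPDH (1:10 000), DMSO ratio set at 1.00; representative of three independent experiments.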

[4] = system: HT-29; assay: Induction of GCL expression in human HT-29 cells at 3.8 uM after 2 hrs by Western blotting method; format: functional; procedure, shortened: as §2
[5] = system: HT-29; assay: Reduction in cell viability of human HT-29 cells assessed as reduction in living cell level at cytotoxic IC50 level after 24 to 48 hrs by DCF-DA and propidium iodide staining based flow cytometry; format: functional
Procedure, shortened: (§3)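 HT29 cells treated two days after seeding, then loaded together with 50 µM DCF-DA and 25 µg/mL propidium iodide for 15 min at 37°C. Cells trypsinised, washed and resuspended in PBS; 30 000 cells per sample read by flow cytometry (FL-1, FL-3). Viable cells (PI-negative, DCF-positive) given as % of total events. Triplicates, two independent experiments.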

[6] = system: HT-29; assay: Induction of cell cycle arrest in human HT-29 cells assessed as accumulation at G0/G1 phase by propidium iodide staining based flow cytometry (reference value: 46.1 +/- 0.4%); format: functional
[7] = system: HT-29; assay: Induction of HO1 expression in human HT-29 cells at 6.4 uM after 2 hrs by Western blotting method; format: functional; procedure, shortened: as §2
[8] = system: HT-29; assay: Induction of GCL expression in human HT-29 cells at 6.4 uM after 2 hrs by Western blotting method; format: functional; procedure, shortened: as §2
[9] = system: HT-29; assay: Induction of GCL expression in human HT-29 cells at 6.4 uM after 6 hrs by Western blotting method; format: functional; procedure, shortened: as §2
[10] = system: HT-29; assay: Induction of GCL expression in human HT-29 cells at 6.4 uM after 24 hrs by Western blotting method; format: functional; procedure, shortened: as §2
[11] = system: HT-29; assay: Induction of NQO1 expression in human HT-29 cells at 6.4 uM after 24 hrs by Western blotting method; format: functional
Procedure, shortened: (§4)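 Whole-cell lysates from treated HT29 cells in pH 7.5 Hepes/KOH buffer with EDTA, KCl, Igepal, DTT and protease inhibitors. 50 µg protein run on 10-15% SDS-PAGE and transferred to nitrocellulose. Probed overnight at 4°C with anti-HO-1 (1:1 000), anti-NQO1 (1:1 000) or anti-GCL (1:500), then HRP secondary for 45 min and chemiluminescence. Bands normalized to GAPDH (1:10 000), with the DMSO ratio set to 1.00. Representative of three experiments.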

[12] = system: HT-29; assay: Induction of GCL expression in human HT-29 cells at 1.5 uM after 2 hrs by Western blotting method; format: functional; procedure, shortened: as §2
[13] = system: HT-29; assay: Induction of GCL expression in human HT-29 cells at 1.5 uM after 4 hrs by Western blotting method; format: functional; procedure, shortened: as §2
[14] = system: HT-29; assay: Induction of NQO1 expression in human HT-29 cells at 1.5 uM after 6 hrs by Western blotting method; format: functional; procedure, shortened: as §4
[15] = system: HT-29; assay: Induction of cell cycle arrest in human HT-29 cells assessed as accumulation at G0/G1 phase by propidium iodide staining based flow cytometry (reference value: 67.7 +/- 0.5%); format: functional
[16] = system: HT-29; assay: Induction of cell cycle arrest in human HT-29 cells assessed as accumulation at G2/M phase by propidium iodide staining based flow cytometry (reference value: 11.3 +/- 1%); format: functional
[17] = system: HT-29; assay: Induction of HO1 expression in human HT-29 cells at 2.5 uM after 2 hrs by Western blotting method; format: functional; procedure, shortened: as §2
[18] = system: HT-29; assay: Induction of HO1 expression in human HT-29 cells at 2.5 uM after 4 hrs by Western blotting method; format: functional; procedure, shortened: as §2
[19] = system: HT-29; assay: Induction of HO1 expression in human HT-29 cells at 2.5 uM after 6 hrs by Western blotting method; format: functional; procedure, shortened: as §2
[20] = system: HT-29; assay: Induction of HO1 expression in human HT-29 cells at 2.5 uM after 24 hrs by Western blotting method; format: functional; procedure, shortened: as §2
[21] = system: HT-29; assay: Induction of GCL expression in human HT-29 cells at 2.5 uM after 2 hrs by Western blotting method; format: functional; procedure, shortened: as §2
[22] = system: HT-29; assay: Induction of GCL expression in human HT-29 cells at 2.5 uM after 4 hrs by Western blotting method; format: functional; procedure, shortened: as §2
[23] = system: HT-29; assay: Induction of GCL expression in human HT-29 cells at 2.5 uM after 6 hrs by Western blotting method; format: functional; procedure, shortened: as §2
[24] = system: HT-29; assay: Induction of GCL expression in human HT-29 cells at 2.5 uM after 24 hrs by Western blotting method; format: functional; procedure, shortened: as §2
[25] = system: HT-29; assay: Induction of NQO1 expression in human HT-29 cells at 2.5 uM after 2 hrs by Western blotting method; format: functional; procedure, shortened: as §4
[26] = system: HT-29; assay: Induction of NQO1 expression in human HT-29 cells at 2.5 uM after 4 hrs by Western blotting method; format: functional; procedure, shortened: as §4
[27] = system: HT-29; assay: Induction of NQO1 expression in human HT-29 cells at 2.5 uM after 6 hrs by Western blotting method; format: functional; procedure, shortened: as §4
[28] = system: HT-29; assay: Induction of NQO1 expression in human HT-29 cells at 2.5 uM after 24 hrs by Western blotting method; format: functional; procedure, shortened: as §4
[29] = system: HT-29; assay: Growth inhibition of human HT-29 cells at 2.5 uM after 3 days by trypan blue dye exclusion assay; format: functional; conditions: HT-29, 72 h, read-out: GI
Procedure, shortened: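 HT29 cells treated 48 h after seeding, dosed daily with daily medium change over three days; drug diluted in DMSO, controls 0.1% (v/v) DMSO. Cells trypsinized, mixed 1:1 with 0.04% trypan blue, live cells counted by hematimeter. Reported as mitotic index (treated/DMSO count); triplicates from two independent experiments.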

[30] = system: HT-29; assay: Reduction in cell growth of human HT-29 cells at 2.5 uM after 3 days by trypan blue dye exclusion assay; format: functional, cell-based
Procedure, shortened: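 HT29 cells treated daily from 48 h after seeding, over three days with daily medium changes, in 0.1% (v/v) DMSO vehicle. Cells trypsinised, mixed 1:1 with 0.04% trypan blue, and living cells counted by haemocytometer under microscope. Mitotic index is treated count relative to DMSO control. Triplicate determinations, two independent experiments, mean ± S.E.M.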

[31] = system: HT-29; assay: Reduction in cell viability of human HT-29 cells assessed as reduction in living cell level at 2.5 uM after 24 to 48 hrs by DCF-DA and propidium iodide staining based flow cytometry; format: functional; procedure, shortened: as §3
[32] = system: HT-29; assay: Induction of cell cycle arrest in human HT-29 cells assessed as accumulation at subG1 phase by propidium iodide staining based flow cytometry (reference value: 2.3 +/- 0.1%); format: functional

Row | SMILES | Activity [1] | Activity [2] | inhibition [5] | Activity [6] [%] | Activity [15] [%] | Activity [16] [%] | fold change (FC) [17] | fold change (FC) [18] | fold change (FC) [19] | fold change (FC) [20] | fold change (FC) [21] | fold change (FC) [22] | fold change (FC) [23] | fold change (FC) [24] | fold change (FC) [25] | fold change (FC) [26] | fold change (FC) [27] | fold change (FC) [28] | inhibition of growth at 2.5 µM [29] [%] | inhibition [30] | other results
1 | COc1ccc(/C=C2\S/C(=N\c3csc(-c4ccc(Cl)cc4)c3)NC2=O)cc1 | Active | inactive | Active | 1.2 | – | – | – | – | – | – | – | – | – | – | – | – | – | – | – | – | fold change (FC) [3]: 1; fold change (FC) [4]: 1.22
2 | COc1ccc(/C=C2\S/C(=N\c3csc(-c4ccc(Cl)cc4)c3)NC2=O)cc1OC | Active | inactive | Active | 2.3 | – | – | – | – | – | – | – | – | – | – | – | – | – | – | – | – | –
3 | Cc1ccc(/C=C2\S/C(=N\c3csc(-c4ccc(Cl)cc4)c3)NC2=O)cc1 | – | – | Active | 1.2 | – | – | – | – | – | – | – | – | – | – | – | – | – | – | – | – | fold change (FC) [7]: 1; fold change (FC) [8]: 1.93; fold change (FC) [9]: 2.25; fold change (FC) [10]: 0.97; fold change (FC) [11]: 1.6
4 | CN(C)c1ccc(/C=C2\S/C(=N\c3csc(-c4ccc(Cl)cc4)c3)NC2=O)cc1 | – | – | Active | 1.5 | – | – | – | – | – | – | – | – | – | – | – | – | – | – | – | – | fold change (FC) [12]: 0.9; fold change (FC) [13]: 0.96; fold change (FC) [14]: 1.26
5 | CN(C)c1ccc(/C=C2\S/C(=N\c3nc(-c4ccc(Cl)cc4)cs3)NC2=O)cc1 | – | – | – | – | 60.6 | 18.7 | 1 | 1 | 1 | 1 | 0.98 | 0.99 | 1.2 | 1.18 | 0.93 | 0.67 | 0.72 | 0.78 | 90 | Active | inhibition [31]: Active; Activity [32]: 16.2%
6 | COc1ccc(/C=C2\S/C(=N\c3nc(-c4ccc(Cl)cc4)cs3)NC2=O)cc1 | – | – | – | – | 58.7 | 24.1 | 1 | 1 | 1 | 1 | 1.06 | 0.87 | 0.86 | 0.98 | 1.07 | 0.85 | 0.96 | 0.85 | 90 | Active | inhibition [31]: Active; Activity [32]: 20.9%
